Reference: ChEMBL document CHEMBL1153019, “Lignans with anti-HIV activity from Schisandra propinqua var. sinensis” (J Nat Prod, 2009)

Assays:
[1] = Selectivity index, ratio of CC50 for human C8166 cells to EC50 for HIV1 3B; format: toxicity, cell-based; details: read-out: Ratio CC50/EC50
[2] = test system: Human immunodeficiency virus 1; assay: Antiviral activity against HIV1 3B in human C8166 cells assessed as inhibition of virus-induced cytopathogenicity; format: functional, organism-based; details: Human immunodeficiency virus 1, 3B
Method in brief: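 HIV-1 cytopathic-effect inhibition in C8166 cells, run in parallel with the cytotoxicity test. AZT served as positive control, and EC50 was the read-out.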

[3] = Cytotoxicity against human C8166 cells by MTT assay; format: cell-based
Method in brief: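 MTT read-out of C8166 cell viability, run in parallel with the anti-HIV-1 cytopathic-effect assay. AZT served as positive control, and CC50 was derived.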

COc1cc2c(c(OC)c1OC)-c1c(cc3c(c1OC)OCO3)[C@H](OC(=O)c1ccccc1)[C@H](C)[C@](C)(O)[C@H]2OC(=O)c1ccccc1
selectivity ratio [1]: > 8.7 | EC50 [2]: 22.9 µM | CC50 [3]: > 200 µM

COc1cc2c(c(OC)c1OC)-c1c(cc3c(c1OC)OCO3)[C@H](OC(=O)c1ccccc1)[C@H](C)[C@](C)(O)[C@H]2OC(=O)/C=C/c1ccccc1
selectivity ratio [1]: > 3.9 | EC50 [2]: 51.4 µM | CC50 [3]: > 200 µM

COc1cc(C[C@@H](C)[C@@H](C)Cc2ccc(OC)c(OC)c2)ccc1O
selectivity ratio [1]: 5.8 | EC50 [2]: 2.9 µM | CC50 [3]: 17.2 µM

C/C=C(\C)C(=O)O[C@H]1c2cc(OC)c(OC)c(OC)c2-c2c(cc3c(c2OC)OCO3)[C@H](OC(=O)c2ccccc2)[C@H](C)[C@H]1C
selectivity ratio [1]: 5.1 | EC50 [2]: 15.4 µM | CC50 [3]: 78.2 µM

C/C=C(\C)C(=O)O[C@H]1c2cc(OC)c(OC)c(OC)c2-c2c(cc3c(c2OC)OCO3)[C@H](OC(=O)/C=C/c2ccccc2)[C@H](C)[C@]1(C)O
selectivity ratio [1]: > 25.2 | EC50 [2]: 7.9 µM | CC50 [3]: > 200 µM

COc1ccc([C@@H]2O[C@H](c3ccc4c(c3)OCO4)[C@@H](C)[C@@H]2C)cc1O
selectivity ratio [1]: 2.9 | EC50 [2]: 6.8 µM | CC50 [3]: 19.9 µM

COc1ccc([C@H]2O[C@H](c3ccc4c(c3)OCO4)[C@@H](C)[C@H]2C)cc1OC
selectivity ratio [1]: 6.7 | EC50 [2]: 15.5 µM | CC50 [3]: 104 µM

CCCCCC(=O)O[C@H]1c2cc3c(c(OC)c2-c2c(cc(OC)c(OC)c2OC)[C@H](OC(=O)c2ccccc2)[C@@](C)(O)[C@H]1C)OCO3
selectivity ratio [1]: 4.1 | EC50 [2]: 28.7 µM | CC50 [3]: 119 µM

COc1cc2c(c(OC)c1OC)-c1c(cc3c(c1OC)OCO3)C(=O)[C@@H](C)[C@@H](C)C2
selectivity ratio [1]: > 9.8 | EC50 [2]: 20.4 µM | CC50 [3]: > 200 µM

COc1cc2c(cc1O)C[C@@H](C)[C@@H](C)[C@@H]2c1ccc(OC)c(OC)c1
selectivity ratio [1]: 6.7 | EC50 [2]: 4.5 µM | CC50 [3]: 30 µM

COc1ccc([C@H]2O[C@@H](c3ccc(OC)c(OC)c3)[C@H](C)[C@@H]2C)cc1OC [GALGRAVIN]
selectivity ratio [1]: 5.6 | EC50 [2]: 7.7 µM | CC50 [3]: 43.4 µM

C/C=C(/C)C(=O)O[C@H]1c2cc(OC)c(OC)c(OC)c2-c2c(cc3c(c2OC)OCO3)[C@H](OC(C)=O)[C@H](C)[C@@H]1C [INTERIOTHERIN C]
selectivity ratio [1]: > 20.2 | EC50 [2]: 9.9 µM | CC50 [3]: > 200 µM

COc1cc2c(c(OC)c1OC)-c1c(cc3c(c1OC)OCO3)[C@H](OC(C)=O)[C@H](C)[C@H](C)C2 [KADSURIN]
selectivity ratio [1]: > 2.5 | EC50 [2]: 79.1 µM | CC50 [3]: > 200 µM

COc1cc(C[C@@H](C)[C@@H](C)Cc2ccc(O)c(OC)c2)ccc1O [MESODIHYDROGUAIARETIC ACID]
selectivity ratio [1]: 6.2 | EC50 [2]: 4 µM | CC50 [3]: 24.9 µM

C/C=C(\C)C(=O)Oc1c(OC)c(OC)cc2c1-c1c(cc(OC)c(OC)c1OC)[C@H](O)[C@H](C)[C@H](C)C2 [METHYL SCHISANTHERIN F]
selectivity ratio [1]: > 12.7 | EC50 [2]: 15.7 µM | CC50 [3]: > 200 µM

COc1ccc(C[C@@H](C)[C@@H](C)Cc2ccc(OC)c(OC)c2)cc1OC [TERAMEPROCOL]
selectivity ratio [1]: 2 | EC50 [2]: 14.8 µM | CC50 [3]: 28.8 µM

CC[C@H](C)C(=O)Oc1c(OC)c(OC)cc2c1-c1c(cc(OC)c(OC)c1OC)[C@H](O)[C@H](C)[C@H](C)C2 [TIEGUSANIN A]
selectivity ratio [1]: > 6.7 | EC50 [2]: 29.8 µM | CC50 [3]: > 200 µM

COc1cc2c(c(OC)c1OC)-c1c(cc(OC)c(OC)c1OC(=O)c1ccccc1)[C@H](O)[C@H](C)[C@H](C)C2 [TIEGUSANIN C]
selectivity ratio [1]: > 10.8 | EC50 [2]: 18.5 µM | CC50 [3]: > 200 µM

COc1c(O)cc2c(c1OC)-c1c(cc3c(c1OC)OCO3)C[C@@H](C)[C@@H](C)[C@H]2OC(=O)/C=C/c1ccccc1 [TIEGUSANIN L]
selectivity ratio [1]: 10.2 | EC50 [2]: 7.3 µM | CC50 [3]: 74.1 µM

COc1ccc(CC(C)C(C)Cc2cc(OC)c(OC)c(OC)c2)cc1OC (stereo not drawn) [TIEGUSANIN N]
selectivity ratio [1]: 2.6 | EC50 [2]: 9.4 µM | CC50 [3]: 24.5 µM

Cc1cn([C@H]2C[C@H](N=[N+]=[N-])[C@@H](CO)O2)c(=O)[nH]c1=O [ZIDOVUDINE]
selectivity ratio [1]: > 500000 | EC50 [2]: 0.00195 µM | CC50 [3]: > 1000 µM
